Measurements pooled from the literature.
Compare with care: the assays were run in different laboratories.
Target: Phosphatidylinositol 4-phosphate 5-kinase type-1 alpha (PIP5K1A, Homo sapiens, UniProt Q99755)

O=C(Nc1c[nH]nc1C(=O)NC1CCNCC1)c1cc(F)cc(F)c1 — remaining binding (binding; competition with immobilised ligand; 1 µM): 100%
CN(C)c1nccc(-c2cnn3ncccc23)n1 — remaining binding (binding; 1 µM): 100%
FC(F)(F)Oc1cccc(-c2cnc3ccc(-c4ccncc4)nn23)c1 — remaining binding (cell-free assay; competition with immobilised ligand; 5 µM): 20%
Cc1nc(NC(=O)N2CCC[C@H]2C(N)=O)sc1-c1ccnc(C(C)(C)C(F)(F)F)c1 — remaining binding (binding; competition with immobilised ligand; 10 µM): 59%
c1cnn2ncc(-c3ccnc(N4CCC45COC5)n3)c2c1 — remaining binding (binding; 1 µM): 100%
O=C(c1ccc(Nc2nccc(-c3cc4ccccc4s3)n2)cc1)N1CCC(N2CCCC2)CC1 — remaining binding (binding; competition with immobilised ligand; 1 µM): 2.8%
CN(C)c1ncc(F)c(-c2cnn3ncccc23)n1 — remaining binding (binding; 1 µM): 100%
Cc1cc(C)c(-n2ccn3nc(-c4cccnc4)cc23)cc1NC(=O)c1cc(C#N)cc(S(F)(F)(F)(F)F)c1 — remaining binding (cell-free assay; competition with immobilised ligand; 0.1 µM): 95%
CNC(=O)[C@@H]1CC[C@@H](n2c(-c3ccc4cnccc4c3)nc3ccc(C(=O)NCc4cccc(C(N)=O)c4)cc32)C1 — remaining binding (binding; competition with immobilised ligand; 1 µM): 92%
O=C(c1ccc(Nc2ncc(Cl)c(-c3ccc(Cl)s3)n2)cc1)N1CCC(N2CCCC2)CC1 — remaining binding (binding; competition with immobilised ligand; 1 µM): 3%
CCN1CCN(Cc2ccc(C(=O)Nc3ccc(C)c(Oc4ccc5c(c4)CC(=O)N5)c3)cc2C(F)(F)F)CC1 — remaining binding (binding; competition with immobilised ligand; 1 µM): 100%
CCCOc1ccc([C@@H]2[C@@H](C(=O)O)[C@H](c3ccc4c(c3)OCO4)CN2CC(=O)Nc2c(CC)cccc2CC)cc1 — remaining binding (cell-free assay; competition with immobilised ligand; 1 µM): 90%
CN(c1nccc(-c2cnn3ncccc23)n1)C1CC1 — remaining binding (binding; 1 µM): 100%
COc1cc(-c2cn(C3CCc4ccccc4N(CC(F)(F)F)C3=O)nn2)ccc1-n1ccc(C)n1 (centres unmarked) — remaining binding (cell-free assay; competition with immobilised ligand; 1 µM): 96%
C[C@@H]1CCN(c2nccc(-c3cnn4ncccc34)n2)C1 — remaining binding (binding; 1 µM): 52%
CN(C)CC#Cc1ccc(OCCCc2sc(N3CCc4cccc(C(=O)Nc5nc6ccccc6s5)c4C3)nc2C(=O)O)c(F)c1 — remaining binding (cell-free assay; competition with immobilised ligand; 1 µM): 100%
Cc1cnc(Nc2ccc(C(=O)N3CCC(N4CCCC4)CC3)cc2)nc1-c1cc2ccccc2s1 — remaining binding (binding; competition with immobilised ligand; 1 µM): 1.5%
O=C(O)c1cc(-c2ccc(C3CCNCC3)cc2)c2ccc(-c3ccc(C(F)(F)F)cc3)cc2c1 — remaining binding (cell-free assay; competition with immobilised ligand; 1 µM): 78%
F[C@@H]1CCN(c2nccc(-c3cnn4ncccc34)n2)C1 — remaining binding (binding; 1 µM): 100%
O=C(Nc1ccc(Oc2ccc(F)cc2)cc1)N1CCc2ncccc2[C@H]1c1ccc(F)cc1 — remaining binding (cell-free assay; competition with immobilised ligand; 1 µM): 95%
COc1ccnn2ncc(-c3ccnc(N(C)C)n3)c12 — remaining binding (binding; 1 µM): 72%
Cc1c[nH]c2nccc(Oc3c(F)cc(Nc4cc(Cl)nc(N)n4)cc3F)c12 — remaining binding (cell-free assay; competition with immobilised ligand; 0.1 µM): 68%
c1cncc(-c2cccc(Nc3nccc(NC4CCCCC4)n3)c2)c1 — remaining binding (binding; competition with immobilised ligand; 10 µM): 71%
